The values below come from ChEMBL document CHEMBL1128505, “On the quantitative structure-activity relationships of meta-substituted (S)-phenylpiperidines, a class of preferential dopamine D2 autoreceptor ligands: modeling of dopamine synthesis and release in vivo by means of partial least squares regression” (1995).

Test [1] has as its target D(2) dopamine receptor (Rattus norvegicus) (UniProt P61169). The test is described as follows: Effect on DOPA accumulation in limbic and striatal regions of reserpine-pretreated rat brains. It counts as functional, tissue-based. The settings on record: Brain.
For test [2] the target is unchanged. The test is described as follows: Effect on extracellular DA levels in the striatal region of rat brain. It counts as functional, tissue-based. In a few lines:
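Awake, freely moving rats; test compound injected subcutaneously, with dose varying by compound. Extracellular striatal DA measured by microdialysis, analysing perfusates collected from implanted probes. The value is the maximum DA level between 20 and 100 min after administration, expressed as percent of saline controls.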

Test [3] relates to Rattus norvegicus. The test is described as follows: The in vivo effect of the compound (sc injection, 227 umol/kg) on DOPA accumulation in limbic and striatal regions of reserpine-pretreated rat brains. The test is classed as functional, Brain.
For test [4], the system named is Rattus norvegicus. The test is described as follows: In vivo effect on DOPA accumulation in limbic and striatal regions of the rat brain without reserpine pretreatment. The test is classed as functional, Limbic system. Set-up: unit not given beside the values.
For test [5], the system named is Rattus norvegicus. The test is described as follows: The in vivo effect of the compound (sc injection, 50 umol/kg) on DOPA accumulation in limbic and striatal regions of reserpine-pretreated rat brains. It counts as functional, Brain.
The test system of test [6] is Rattus norvegicus. The experiment in a line: The in vivo effect of the compound (sc,3.7uM/kg) on DOPA accumulation in limbic and striatal regions of the rat brain without reserpine pretreatment. The test is classed as functional. In a few lines:
(§1)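 No reserpine pretreatment. Rats given test compound subcutaneously, then the decarboxylase inhibitor NSD 1015. L-DOPA accumulated in limbic and striatal brain tissue was measured. The value is the maximum effect, selected at a dose where the dose-response curve had reached maximum, expressed as percent of controls.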

The test system of test [7] is Rattus norvegicus. The test is described as follows: The in vivo effect of the compound (sc injection, 107 umol/kg) on DOPA accumulation in limbic and striatal regions of reserpine-pretreated rat brains. The test is classed as functional, Brain. In a few lines: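 Rats pretreated with reserpine 18 h before subcutaneous test compound, then given the decarboxylase inhibitor NSD 1015. L-DOPA accumulation measured in limbic and striatal brain tissue. The value is the maximum effect, taken at a dose where the dose-response curve had reached maximum, expressed as percent of controls.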

Test [8] concerns Rattus norvegicus. The experiment in a line: The in vivo effect of the compound (sc,227uM/kg) on DOPA accumulation in limbic and striatal regions of the rat brain without reserpine pretreatment. The test is classed as functional. A digest of the protocol:
as §1

Sequence of D(2) dopamine receptor (Rattus norvegicus) (P61169 whole entry): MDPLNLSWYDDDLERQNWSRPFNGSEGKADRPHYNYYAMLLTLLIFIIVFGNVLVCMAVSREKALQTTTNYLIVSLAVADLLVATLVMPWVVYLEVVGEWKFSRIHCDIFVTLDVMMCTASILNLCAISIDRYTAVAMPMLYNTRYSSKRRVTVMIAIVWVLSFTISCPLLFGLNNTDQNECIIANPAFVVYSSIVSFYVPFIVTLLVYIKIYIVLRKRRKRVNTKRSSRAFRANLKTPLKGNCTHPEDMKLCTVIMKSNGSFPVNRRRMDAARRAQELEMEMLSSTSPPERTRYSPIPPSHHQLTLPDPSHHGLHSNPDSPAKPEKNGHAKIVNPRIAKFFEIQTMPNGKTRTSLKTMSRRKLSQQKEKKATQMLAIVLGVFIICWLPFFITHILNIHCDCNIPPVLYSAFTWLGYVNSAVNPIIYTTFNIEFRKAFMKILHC

Turning to `CCCN1CCC[C@@H](c2cccc(N)c2)C1`, the DOPA accumulation in test [1] amounted to 91.

`CCCN1CCC[C@@H](c2cccc(O)c2)C1` [PRECLAMOL] registered an Activity in test [2] of 400. Besides, in the test with Rattus norvegicus [3], the DOPA accumulation worked out at 30.

For the molecule `CN1CCC[C@@H](c2cccc(OS(=O)(=O)C(F)(F)F)c2)C1`, in the test on Rattus norvegicus [4], the DOPA accumulation stood at 157.

On to `CCCN1CCC[C@@H](c2cccc(OC)c2)C1`, for which the DOPA accumulation in test [1] was found to be 66.

Regarding `CCCN1CCC[C@@H](c2cccc(S(C)(=O)=O)c2)C1`, the DOPA accumulation in test [1] amounted to 95. Further, the Activity in test [2] was 293.

In the case of `CCCN1CCC[C@@H](c2cccc(C(C)=O)c2)C1`, the DOPA accumulation in test [1] was 73. This molecule gave an Activity in test [2] of 196.

Consider `CCCCN1CCC[C@@H](c2cccc(C#N)c2)C1`, for which, in the test with Rattus norvegicus [5], the DOPA accumulation came out at 71.

With `Oc1cccc([C@@H]2CCCN(CCc3ccccc3)C2)c1`, the DOPA accumulation was determined as 37 in the test with Rattus norvegicus [6] and 22 with Rattus norvegicus [7].

For `C#Cc1cccc([C@@H]2CCCN(CCC)C2)c1`, the Activity in test [2] amounted to 270.

For the molecule `CCCN1CCC[C@@H](c2cccc(OS(C)(=O)=O)c2)C1`, the DOPA accumulation stood at 249 with Rattus norvegicus [4] and 92 in test [1]. Besides, the Activity in test [2] came to 239.

In the case of `Oc1cccc([C@@H]2CCCNC2)c1`, the DOPA accumulation in the test with Rattus norvegicus [8] stood at 44.

On to `CCCc1cccc([C@@H]2CCCN(CCC)C2)c1`, for which the DOPA accumulation worked out at 190 in the test on Rattus norvegicus [4] and 62 in test [1].

Take `CCCN1CCC[C@@H](c2cccc(CC#N)c2)C1`: the DOPA accumulation in test [1] came to 57.

In test [2], `CCC(C)N1CCC[C@@H](c2cccc(C#N)c2)C1` (some centres not stated) came in with an Activity of 282.

In the case of `CCCCN1CCC[C@@H](c2cccc(O)c2)C1`, the DOPA accumulation stood at 86 with Rattus norvegicus [6] and 22 with Rattus norvegicus [7].

For the molecule `CCN1CCC[C@@H](c2cccc(OS(=O)(=O)C(F)(F)F)c2)C1`, the DOPA accumulation in the test on Rattus norvegicus [4] was determined as 286. Besides, the Activity in test [2] was determined as 143.

Molecule `C=CCN1CCC[C@@H](c2ccccc2)C1` displayed an Activity in test [2] of 364.

As to `CCCN1CCC[C@@H](c2cccc(C#N)c2)C1`, the DOPA accumulation in test [1] amounted to 105. The same molecule yielded an Activity in test [2] of 411.

On to `CCCN1CCC[C@@H](c2cccc(C=O)c2)C1`, for which, in test [1], the DOPA accumulation is 83.

Regarding `CCCCN1CCC[C@@H](c2cccc(OS(=O)(=O)C(F)(F)F)c2)C1`, the DOPA accumulation with Rattus norvegicus [4] was found to be 234.

Regarding `CN1CCC[C@@H](c2cccc(O)c2)C1`, the DOPA accumulation turned out to be 20 in the test with Rattus norvegicus [7] and 51 in the test on Rattus norvegicus [8].

Molecule `CCN1CCC[C@@H](c2cccc(C#N)c2)C1` registered an Activity in test [2] of 223.

In the case of `CCCN1CCC[C@@H](c2ccccc2)C1`, the DOPA accumulation in the test with Rattus norvegicus [4] is recorded as 140; in the test on Rattus norvegicus [5] it was 65. The molecule also had an Activity in test [2] of 543.

Regarding `CCCN1CCC[C@@H](c2cccc(SC)c2)C1`, the DOPA accumulation with Rattus norvegicus [5] was 92.

As for `CCCN1CCC[C@@H](c2cccc(Br)c2)C1`, the DOPA accumulation in test [1] amounted to 101. For the same molecule, the Activity in test [2] is 372.

As to `CC(C)N1CCC[C@@H](c2cccc(O)c2)C1`, the DOPA accumulation was 47 in the test with Rattus norvegicus [4] and 18 in test [1]. In test [2], the Activity was determined as 56.

`CCCN1CCC[C@@H](c2cccc(CO)c2)C1`: the DOPA accumulation in test [1] worked out at 50. In test [2], the Activity came out at 191.

As for `CCCN1CCC[C@@H](c2cccc(-c3ccsc3)c2)C1`, the Activity in test [2] turned out to be 106.

Consider `C=CCN1CCC[C@@H](c2cccc(C#N)c2)C1`, for which the DOPA accumulation in test [1] turned out to be 85. Besides, in test [2], the Activity turned out to be 593.
